Experimental data reported in publication PMC4372064 (ACS Chemical Neuroscience, 2014).
“Also recorded” adds a separate entry of the source. Like-named read-outs stand apart in the source and are kept apart here.

Columns and labels:
[1] = tested on: rats (tibial-nerve injury model); assay: Tibial-nerve injury; format: in vivo, rat
[2] = tested on: voltage-gated sodium channels in rat embryonic cortical neurons; assay: Whole-cell patch clamp, inactivation protocol, rat embryonic cortical neurons; format: cell-based; conditions: 10 μM
[3] = tested on: voltage-gated sodium channels in rat embryonic cortical neurons; format: cell-based; conditions: 10 μM
[4] = tested on: voltage-gated sodium channels in rat embryonic cortical neurons; assay: Whole-cell patch clamp, steady-state activation, rat embryonic cortical neurons; format: cell-based; conditions: 10 μM
[5] = tested on: mice (6 Hz psychomotor seizure model); conditions: ip, 32 mA, [time of peak effect, h], (95% CI); cited from earlier work
[6] = tested on: rat (MES seizure model); conditions: po, (95% CI), cited from earlier work
[7] = tested on: rat (behavioral toxicity); conditions: po, h]; cited from earlier work
[8] = tested on: mice (formalin pain model); conditions: 8 mg/kg; cited from earlier work
[9] = target: T1, sodium channels in CAD cells (Mus musculus, UniProt Q62205); conditions: cited from earlier work
[10] = tested on: Na+ currents in CAD cells; conditions: 100 μM; cited from earlier work
[11] = target: T1, sodium channels in CAD cells; assay: Whole-cell patch clamp, steady-state fast inactivation, CAD cells; format: cell-based
How it was run: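 CAD cells were recorded by whole-cell clamp at room temperature, with 3 s between pulses. Steady-state fast inactivation was induced by a previously described protocol. Test compound was applied at 10 μM (10–200 μM for one compound) versus 0.1% DMSO control. Each recording was fitted to a Boltzmann function to give V1/2 and slope k, which were averaged (mean ±SEM). Cells numbered 3–7 per condition, compared by Student's t test or one-way ANOVA.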

[12] = tested on: Na+ currents in CAD cells; assay: Whole-cell patch clamp, frequency; format: cell-based, mouse; conditions: 100 μM
How it was run: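 Whole-cell voltage clamp was done at room temperature on CAD cells (Ham's F12/DMEM, 10% FBS, 1% pen/strep, 37 °C, 5% CO2, passaged 1:5 every 3–5 days). Criteria were access resistance <3 MΩ and −P/4 leak subtraction. Cells were held at −80 mV and given 20 ms pulses to −10 mV at 10 Hz. Peak currents were compared with the first pulse against 0.1% DMSO control, with test compound at 10 or 100 μM.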

[13] = tested on: mice (MES seizure model); conditions: ip, (95% CI), cited from earlier work
[14] = tested on: scMet seizure model; conditions: cited from earlier work

T1 sequence (Q62205 whole entry): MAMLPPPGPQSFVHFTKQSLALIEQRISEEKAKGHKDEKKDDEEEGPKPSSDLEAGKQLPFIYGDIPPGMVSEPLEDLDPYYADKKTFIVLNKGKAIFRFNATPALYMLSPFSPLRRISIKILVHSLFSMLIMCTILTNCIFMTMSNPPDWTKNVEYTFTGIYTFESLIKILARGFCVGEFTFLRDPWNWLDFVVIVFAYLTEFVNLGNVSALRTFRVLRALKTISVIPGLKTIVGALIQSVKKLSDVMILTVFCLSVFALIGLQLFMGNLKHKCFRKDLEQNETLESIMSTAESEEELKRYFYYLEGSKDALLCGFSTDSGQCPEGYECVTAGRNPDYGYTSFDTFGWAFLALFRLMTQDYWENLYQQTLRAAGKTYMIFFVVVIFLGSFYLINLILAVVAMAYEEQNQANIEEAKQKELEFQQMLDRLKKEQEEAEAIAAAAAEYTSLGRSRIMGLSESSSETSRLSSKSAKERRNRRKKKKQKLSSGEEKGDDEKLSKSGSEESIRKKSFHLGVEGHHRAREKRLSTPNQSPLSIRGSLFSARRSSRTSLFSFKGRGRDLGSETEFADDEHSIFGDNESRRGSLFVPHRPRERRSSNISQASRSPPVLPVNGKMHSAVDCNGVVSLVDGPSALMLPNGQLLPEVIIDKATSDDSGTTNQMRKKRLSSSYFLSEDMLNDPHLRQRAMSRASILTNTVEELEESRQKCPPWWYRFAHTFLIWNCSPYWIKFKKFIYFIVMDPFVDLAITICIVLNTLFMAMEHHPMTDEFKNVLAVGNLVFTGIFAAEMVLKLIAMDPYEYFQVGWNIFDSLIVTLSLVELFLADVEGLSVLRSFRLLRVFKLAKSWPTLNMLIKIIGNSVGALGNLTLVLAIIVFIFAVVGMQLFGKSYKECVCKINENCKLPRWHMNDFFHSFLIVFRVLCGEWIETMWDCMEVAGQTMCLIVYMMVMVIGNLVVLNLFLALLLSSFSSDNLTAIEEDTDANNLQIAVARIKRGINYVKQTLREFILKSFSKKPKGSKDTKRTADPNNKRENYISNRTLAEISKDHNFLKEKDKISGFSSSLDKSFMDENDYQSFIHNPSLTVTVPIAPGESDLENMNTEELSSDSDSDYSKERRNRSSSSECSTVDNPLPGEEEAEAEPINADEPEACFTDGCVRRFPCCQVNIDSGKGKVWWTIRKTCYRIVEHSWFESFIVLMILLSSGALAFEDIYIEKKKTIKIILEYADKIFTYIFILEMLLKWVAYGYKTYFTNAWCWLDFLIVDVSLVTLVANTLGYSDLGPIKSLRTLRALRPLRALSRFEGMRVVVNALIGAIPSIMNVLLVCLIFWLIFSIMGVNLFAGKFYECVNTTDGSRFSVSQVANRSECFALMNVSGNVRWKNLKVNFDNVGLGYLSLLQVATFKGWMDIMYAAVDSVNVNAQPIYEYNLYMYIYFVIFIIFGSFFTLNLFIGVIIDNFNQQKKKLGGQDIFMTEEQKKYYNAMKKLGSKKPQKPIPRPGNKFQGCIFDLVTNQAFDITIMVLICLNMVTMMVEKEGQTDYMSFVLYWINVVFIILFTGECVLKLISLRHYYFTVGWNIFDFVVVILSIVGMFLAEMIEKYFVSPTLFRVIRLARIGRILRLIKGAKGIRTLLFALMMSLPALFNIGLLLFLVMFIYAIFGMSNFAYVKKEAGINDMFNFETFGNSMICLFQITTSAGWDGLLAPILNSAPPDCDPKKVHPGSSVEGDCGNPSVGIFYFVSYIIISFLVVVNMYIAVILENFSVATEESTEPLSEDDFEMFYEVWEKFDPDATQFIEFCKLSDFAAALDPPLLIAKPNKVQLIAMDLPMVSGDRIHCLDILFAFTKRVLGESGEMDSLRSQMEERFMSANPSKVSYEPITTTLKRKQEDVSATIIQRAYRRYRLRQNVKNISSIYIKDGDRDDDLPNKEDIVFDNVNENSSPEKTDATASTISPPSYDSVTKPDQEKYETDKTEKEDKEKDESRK

COC[C@@H](NC(C)=O)C(=O)NCc1ccccc1 [(R)-2, (R)-N-benzyl 2-N-acetamido-3-methoxypropionamide]
reversal of tactile hypersensitivity (% of preinjury values) ([1]; TNI day 14, 10 mg/kg ip, 1 h after administration): ~72% | effect on sodium channel inactivation (in words) [2]: neither parent compound affected inactivation | effect on steady-state fast inactivation (in words) [3]: neither (R)-2 nor (S)-3 affected fast inactivation | effect on steady-state activation of VGSCs (in words) [4]: neither 10 μM (R)-2 nor 10 μM (S)-3 affected the steady-state activation | 6 Hz ED50 [5]: 10 mg/kg | MES, ED50 ([6]; [time of peak effect, h]): 3.9 mg/kg | Tox, TD50 (behavioral toxicity) [7]: >500 [0.5] mg/kg | activity in the second (inflammation) phase of the formalin model [8]: effective | effect on sodium channel fast inactivation [9]: did not | reduction of Na+ currents, frequency (use)-dependence [10]: ~8.8%

C[C@H](NCc1ccc(OCc2cccc(F)c2)cc1)C(N)=O [(S)-3, (S)-2-(4′-((3″-fluoro)benzyloxy)benzyl)aminopropionamide]
effect on mechanical/tactile hypersensitivity (in words) ([1]; TNI day 14, single ip administration, 10 mg/kg): no effect; also recorded: without effect | effect on VGSC fast inactivation [11]: promoted fast inactivation of VGSCs | hyperpolarizing shift in V1/2 of fast inactivation vs control (maximum) ([11]; 200 μM): ~21.6 mV | inhibition of Na+ current, frequency (use)-dependence [12]: ~13% | effect on sodium channel inactivation (in words) [2]: neither parent compound affected inactivation | effect on steady-state fast inactivation (in words) [3]: neither (R)-2 nor (S)-3 affected fast inactivation | effect on steady-state activation of VGSCs (in words) [4]: neither 10 μM (R)-2 nor 10 μM (S)-3 affected the steady-state activation | MES, ED50 [13]: 4.1 (3.0–5.5) mg/kg | MES, ED50 [6]: 12 (10–14) mg/kg | scMet ED50 [14]: 27 mg/kg

NC(=O)N1c2ccccc2C=Cc2ccccc21 [carbamazepine]
effect on tactile hypersensitivity (in words) ([1]; TNI, 65 mg/kg, ip): ineffective

O=C1NC(=O)C(c2ccccc2)(c2ccccc2)N1 [phenytoin]
MES, ED50 ([13]; [time of peak effect, h]): 9.5 mg/kg | MES, ED50 ([6]; [time of peak effect, h]): 30 mg/kg
